Results on three compounds are retold here after PMC6583781 (Journal of medicinal chemistry, 2019).

SMILES strings stand for the structures.

Assay [1] relates to Pa02c cells. Briefly: Cell cytotoxicity assay. The assay is classed as cell-based. As to conditions: Homo sapiens, 48 h, read-out: PaO2c EC50. In a few lines:
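Low-passage patient-derived pancreatic Pa02c cells, kept in DMEM with 10% FBS. Plated at 2000 cells/well in poly-D-lysine-treated plates and grown overnight at 37 °C, 5% CO2. Test compound in 5% FBS DMEM, 5-point 1:2 serial dilution from 100 µM, with DMSO vehicle and drug-background wells, for 48 h. Medium then refreshed and Alamar Blue added (10% final) for 4 h. Fluorescence read, background-subtracted, normalized to media alone.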

Assay [2] has as its target APE1 (Homo sapiens, UniProt P27695). Briefly: APE1 endonuclease. The assay is classed as biochemical. In a few lines: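 Purified full-length APE1 (0.25-1.25 nM) added to 50 nM duplex substrate (6-FAM strand with tetrahydrofuran AP-site mimic annealed to a quencher strand) in 50 mM Tris, 1 mM MgCl2, 50 mM NaCl, pH 7.5. Compounds in triplicate, 10-point 1:2 dilutions from 100 μM. Fluorescence read kinetically at five 1-min intervals immediately; reaction rate compared with DMSO vehicle.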

As a reminder, the EC50 is the midpoint of the concentration-response curve. By IC50 is commonly meant the concentration that inhibits the measured activity by half. A low value points to inhibition by little substance.

APE1, sequence (P27695 whole entry): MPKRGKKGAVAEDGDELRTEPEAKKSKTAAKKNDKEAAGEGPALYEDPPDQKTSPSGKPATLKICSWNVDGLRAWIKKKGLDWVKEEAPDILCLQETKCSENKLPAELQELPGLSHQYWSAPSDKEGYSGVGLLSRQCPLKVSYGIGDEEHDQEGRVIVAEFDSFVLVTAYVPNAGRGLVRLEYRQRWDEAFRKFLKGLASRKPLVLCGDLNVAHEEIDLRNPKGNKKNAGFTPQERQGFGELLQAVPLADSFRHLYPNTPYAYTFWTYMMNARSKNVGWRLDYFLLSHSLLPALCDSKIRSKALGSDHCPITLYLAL

As to `Cc1ccc(S(=O)(=O)n2cccc2[C@@H]2NC(=O)[C@H](Cc3c[nH]c4ccccc34)NC(=O)C[C@@H](CCc3ccccc3)NC(=O)C/C=C/[C@@H]2C)cc1` [Compound 21, (3S,7R,13S,14R,E)-3-((1H-Indol-3-yl)methyl)-13-methyl-7-phenethyl-14-(1-tosyl-1H-pyrrol-2-yl)-1,4,8-triazacyclotetradec-11-ene-2,5,9-trione], in assay [1], the EC50 is more than 100 µM.
In assay [2], `Cc1ccc(S(=O)(=O)n2cccc2[C@@H]2NC(=O)[C@H](Cc3c[nH]c4ccccc34)NC(=O)CCNC(=O)C/C=C/[C@@H]2C)cc1` [Compound 19, (3S,13S,14R,E)-3-((1H-Indol-3-yl)methyl)-13-methyl-14-(1-tosyl-1H-pyrrol-2-yl)-1,4,8-triazacyclotetradec-11-ene-2,5,9-trione] had an IC50 of 16.9 µM. This counts as double-digit micromolar.
In the case of `Cc1ccc(S(=O)(=O)n2cccc2[C@@H]2NC(=O)[C@H](Cc3c[nH]c4ccccc34)NC(=O)C[C@H](CCc3ccccc3)NC(=O)C/C=C/[C@@H]2C)cc1` [Compound 20, (3S,7S,13S,14R,E)-3-((1H-Indol-3-yl)methyl)-13-methyl-7-phenethyl-14-(1-tosyl-1H-pyrrol-2-yl)-1,4,8-triazacyclotetradec-11-ene-2,5,9-trione], the EC50 in assay [1] is more than 100 µM.
